Measured values reported in ChEMBL document CHEMBL1156704, “Angiotensin II--AT1 receptor antagonists: design, synthesis and evaluation of substituted carboxamido benzimidazole derivatives” (Eur J Med Chem, 2008).

Experiments:
[1] = target: T1, Type-1 angiotensin II receptor A (Rattus norvegicus) (UniProt P25095); experiment: (§1) Antagonist activity at AT1 receptor in rat aorta; format: functional, tissue-based
T1 sequence (whole entry): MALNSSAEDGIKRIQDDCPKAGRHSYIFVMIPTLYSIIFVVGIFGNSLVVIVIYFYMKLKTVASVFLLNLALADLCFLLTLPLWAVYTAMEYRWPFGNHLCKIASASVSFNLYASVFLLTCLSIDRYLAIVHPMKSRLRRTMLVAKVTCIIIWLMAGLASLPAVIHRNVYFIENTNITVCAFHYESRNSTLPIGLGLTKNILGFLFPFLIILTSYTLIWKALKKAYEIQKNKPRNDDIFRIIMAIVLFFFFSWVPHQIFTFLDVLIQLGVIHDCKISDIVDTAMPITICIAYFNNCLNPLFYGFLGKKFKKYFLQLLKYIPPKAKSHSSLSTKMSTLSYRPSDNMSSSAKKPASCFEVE

[2] = target: T2, Type-1 angiotensin II receptor A (Rattus norvegicus, UniProt P25095); experiment: as §1; format: functional, tissue-based; conditions: read-out: pA2 (converted)
T2 sequence (P25095 whole entry): T1 sequence (whole entry)

Rattus norvegicus [3] = experiment: Antihypertensive activity against desoxycortisone-induced hypertension in rat assessed as decrease in mean arterial blood pressure at 3 mg/kg, ip; format: functional, Artery; conditions: route intraperitoneal
Summary of the method: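 Hypertension induced in rats with desoxycortisone acetate 40 mg kg-1 s.c. Mean arterial blood pressure recorded through a carotid artery cannula connected to a pressure transducer. Test agents were given intraperitoneally. The dose-finding series used 0.1–30.0 mg kg-1, and the remaining agents were tested at 1.0, 3.0 and 10.0 mg kg-1.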

Rattus norvegicus [4] = experiment: Antihypertensive activity against desoxycortisone-induced hypertension in rat assessed as decrease in mean arterial blood pressure at 5 mg/kg, ip; format: functional, Artery; conditions: route intraperitoneal

SMILES | pA10 [1] | Kb [2] | Activity (Rattus norvegicus [3]) | Activity (Rattus norvegicus [4])
CCCCc1nc2cc(NC(C)=O)ccc2n1Cc1ccc(-c2ccccc2C(=O)O)cc1 | 5.9 | 10 nM | 33.5 mmHg | 
CCCCc1nc(Cl)c(CO)n1Cc1ccc(-c2ccccc2-c2nnn[nH]2)cc1 [LOSARTAN] | 6.5 |  |  | 29.7 mmHg
CCCCc1nc2cc(NC(=O)c3ccc(Cl)cc3)ccc2n1Cc1ccc(-c2ccccc2C(=O)O)cc1 | 5.4 | 631 nM | 12 mmHg | 
CCCCc1nc2cc(N)ccc2n1Cc1ccc(-c2ccccc2C(=O)O)cc1 | 7 | 15.8 nM | 33.3 mmHg | 
CCCCc1nc2cc(NC(=O)CC)ccc2n1Cc1ccc(-c2ccccc2C(=O)O)cc1 | 4.7 | 20 nM | 36.2 mmHg | 
CCCCC(=O)Nc1ccc2c(c1)nc(CCCC)n2Cc1ccc(-c2ccccc2C(=O)O)cc1 | 3.7 | 398 nM | 21.7 mmHg | 
CCCCc1nc2cc(NC(=O)c3ccccc3)ccc2n1Cc1ccc(-c2ccccc2C(=O)O)cc1 | 6 | 251 nM | 19.8 mmHg | 
CCCCc1nc2cc(NC(=O)c3ccccc3Cl)ccc2n1Cc1ccc(-c2ccccc2C(=O)O)cc1 | 5.8 | 316 nM | 20.3 mmHg | 
CCCCc1nc2cc(NC(=O)CCC)ccc2n1Cc1ccc(-c2ccccc2C(=O)O)cc1 | 4.4 | 79.4 nM | 26.4 mmHg | 
CCOc1nc2cccc(C(=O)O)c2n1Cc1ccc(-c2ccccc2-c2nnn[nH]2)cc1 | 7.1 | 10 nM |  | 31.8 mmHg
